Screening results: PubChem BioAssay, several laboratories
bCat nuc transl – modulators of beta-catenin nuclear translocation | nuclear translocation activity, % at 5 µM | HeLa beta-catenin nuclear translocation, immunofluorescence imaging | 190,000 compounds, 0.3% hits;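 active = nuclear translocation activity above 50% at 5 µM, with a well cell count of 50 or more; inconclusive = wells under 50 cells across six images, flagged as toxic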;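 also: per-cell ratio of nuclear to cytoplasmic median beta-catenin stain intensity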
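Technique: fluorescence imaging of beta-catenin antibody stain plus DAPI / Material: human HeLa cell line / Incubation: compound treatment 24 h, 37°C, 5% CO2 / Read-out basis: % activation of per-cell nuclear versus cytoplasmic median beta-catenin signal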
KCC2 mod – modulates chloride dependent transport by human KCC2 | KCC2 cells, thallium flux FluoZin-2 fluorescence | 190,000 compounds, 2.2% hits | B-score of Tl+ flux slope (higher = more flux/activation; lower = inhibition) at 10 µM | Q9H2X9 | AID 1456;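 active = thallium flux slope and its plate-corrected score both differing from the plate sample mean at a set confidence after two filtering rounds, in either direction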;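 also: slope of fluorescence scaled to starting intensity during 10 to 20 s after thallium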
Target sequence (Q9H2X9 whole entry, looked up): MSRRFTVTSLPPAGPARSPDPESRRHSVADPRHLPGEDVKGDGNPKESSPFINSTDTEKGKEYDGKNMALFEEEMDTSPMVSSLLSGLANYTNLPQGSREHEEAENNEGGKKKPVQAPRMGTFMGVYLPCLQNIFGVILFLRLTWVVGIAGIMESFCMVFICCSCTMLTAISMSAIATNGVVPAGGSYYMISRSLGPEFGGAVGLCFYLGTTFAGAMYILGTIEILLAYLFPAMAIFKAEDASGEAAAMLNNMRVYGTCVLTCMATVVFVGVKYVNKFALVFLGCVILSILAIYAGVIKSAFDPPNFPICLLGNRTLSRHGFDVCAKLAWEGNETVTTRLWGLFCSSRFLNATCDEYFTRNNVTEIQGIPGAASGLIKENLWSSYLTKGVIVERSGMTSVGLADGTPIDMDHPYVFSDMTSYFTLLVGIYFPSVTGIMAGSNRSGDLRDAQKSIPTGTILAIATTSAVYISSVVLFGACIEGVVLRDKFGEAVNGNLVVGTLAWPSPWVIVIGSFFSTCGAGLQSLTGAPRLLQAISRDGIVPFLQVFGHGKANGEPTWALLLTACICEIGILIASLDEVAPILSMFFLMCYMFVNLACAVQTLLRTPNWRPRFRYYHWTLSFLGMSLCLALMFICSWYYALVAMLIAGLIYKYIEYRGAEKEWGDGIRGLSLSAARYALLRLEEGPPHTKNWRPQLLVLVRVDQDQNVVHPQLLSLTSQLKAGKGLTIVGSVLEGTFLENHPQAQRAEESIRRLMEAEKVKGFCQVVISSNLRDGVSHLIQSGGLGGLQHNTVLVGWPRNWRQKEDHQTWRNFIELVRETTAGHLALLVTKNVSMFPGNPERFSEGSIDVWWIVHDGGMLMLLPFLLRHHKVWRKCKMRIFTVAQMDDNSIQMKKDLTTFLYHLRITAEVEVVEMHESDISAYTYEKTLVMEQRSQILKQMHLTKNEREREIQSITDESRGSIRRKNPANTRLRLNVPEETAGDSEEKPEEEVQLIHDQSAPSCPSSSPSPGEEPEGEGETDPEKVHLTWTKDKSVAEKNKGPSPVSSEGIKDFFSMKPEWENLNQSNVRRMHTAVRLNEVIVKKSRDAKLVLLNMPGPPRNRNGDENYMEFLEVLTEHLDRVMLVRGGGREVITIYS
Pf gametocyte – P. falciparum stage V gametocyte viability inhibition; P. falciparum stage V gametocytes, ATP luminescence, 24 h; inhibition, % at 10.9 µM; 150,000 compounds, 0.065% hits;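 active = inhibition above the mean plus 3 SD of compounds within the control limits, set per campaign, cut at about 38% in these data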
MT stabilizer – microtubule stabilization, imaging screen; HeLa tubulin immunostaining HCS, 24 h; share of cells brighter than vehicle mean+2SD; % tubulin-high responders, % at 10 µM; 200,000 compounds, 0.83% hits; AID 2205;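 active = plate Z-score above 3 for both tubulin-high and condensed-nucleus cell shares, with cell loss under 80%, at 10 µM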;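 also: anti alpha tubulin signal scored within the nucleus-defined area of each cell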
WT yeast gro inh – growth inhibition of WT yeast, mitochondrial fusion screen; inhibition, % at 10 µM; mitochondrial fusion phenotypic screen, WT strain; 190,000 compounds, 2.1% hits; in the data active = inhibition above about 58%; tested in S. cerevisiae
KCC2 secondary – confirmation of human KCC2 transport modulators; shares compounds with KCC2 mod; HEK293-KCC2, thallium flux, FluoZin2 fluorescence; active compounds read high; normalised thallium flux (F/F0 slope) at 10 µM; 3,700 compounds, 15% hits;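 active = thallium flux slope above the same plate's solvent-only control mean plus 3 SD; inconclusive = the two replicate wells disagree; inactive = no significant difference from solvent-only control wells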
KCC2 bumet counter – thallium flux despite bumetanide block in KCC2 cells, secondary assay 3; shares compounds with KCC2 mod; 3,700 compounds, 49% hits; HEK293-KCC2 + bumetanide/ouabain, thallium flux FluoZin2; active compounds read high; normalized thallium flux at 10 µM; AID 1714;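 active = thallium entry rate above the same plate's blocked-transporter control wells by more than 3 SD; inconclusive = the two repeat wells disagree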;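 also: raw slope of fluorescence over initial fluorescence between 10 and 20 s after thallium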
KCC2 sec2 – confirmation of human KCC2 transport modulators; shares compounds with KCC2 mod; HEK293-KCC2, thallium flux FluoZin2 fluorescence; actives lie on both sides; F/F0 rise rate, 10–20 s post-thallium; normalized thallium flux at 10 µM; 3,700 compounds, 23% hits; AID 1715;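 active = thallium flux slope more than 3 SD above or below the plate's solvent-only control mean, mostly below; inconclusive = the two repeat wells disagreed; inactive = no significant shift from solvent-only controls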
HEK293 Tl flux – counter-screen for KCC2 modulators: effect in parental HEK293 cells. shares compounds with KCC2 mod. thallium flux FluoZin2, ouabain; baseline-ratio fluorescence slope, 10–20 s after thallium. thallium flux rate (normalised fluorescence) at 10 µM. 3,700 compounds, 46% hits;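 active = thallium flux rate significantly above the same plate's solvent-only control wells, beyond their mean plus 3 SD; inconclusive = the two replicate wells gave conflicting results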
KCC2 ouabain – confirmation of human KCC2 modulators with ouabain; shares compounds with KCC2 mod; HEK293-KCC2, thallium flux FluoZin2 fluorescence; bidirectional: low = inhibitor, high = activator; raw Tl+ flux slope (below DMSO = inhibition, above = activation) at 10 µM; 3,700 compounds, 48% hits;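 active = thallium flux slope beyond 3 SD from same-plate DMSO control mean in most replicates, usually higher, sometimes lower; inconclusive = repeat tests gave conflicting results; inactive = no significant difference from controls in most replicates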;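 also: slope of initial-normalized fluorescence between seconds 10 and 20 after thallium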
HEK counter2 – parental HEK flux effect, counter-screen 2; shares compounds with KCC2 mod; HEK293 parental, thallium flux FluoZin-2 fluorescence slope; thallium flux slope at 10 µM; 3,700 compounds, 33% hits;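 active = thallium flux slope above the same plate's solvent-control mean plus 3 SD in both duplicate wells; inconclusive = duplicate wells that disagreed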;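 also: run without ouabain in cells lacking the KCC2 cotransporter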
Each line names hits and unclear results; the compound was inactive in the other large screens (follow-up assays come after a bar, where shown). The list is not random: actives were taken first. Their share in the collection is about 4%.

CC1CCN(CCCn2c(=S)[nH]c3c(sc4ccccc43)c2=O)CC1	KCC2 mod 19.5 | KCC2 secondary inactive | KCC2 bumet counter 0.0148 | KCC2 sec2 inactive | HEK293 Tl flux 0.0164 | KCC2 ouabain 0.0264 | HEK counter2 0.0179
Cc1ccc(C(=O)Nc2ccc(S(=O)(=O)N3CCOCC3)cc2)cc1Br	none (no result: bCat nuc transl, KCC2 mod, MT stabilizer, WT yeast gro inh)
COc1cc(-c2nc(CN3CCN(c4ncccn4)CC3)c(C)o2)ccc1F	KCC2 mod -3 | KCC2 secondary inactive | KCC2 bumet counter inactive | KCC2 sec2 inactive | HEK293 Tl flux inconclusive | KCC2 ouabain inactive | HEK counter2 inconclusive
O=C(Nc1nc(COc2ccccc2)cs1)C1CCC1	KCC2 mod -4.3 (no result: Pf gametocyte) | KCC2 secondary inactive | KCC2 bumet counter inactive | KCC2 sec2 inconclusive | HEK293 Tl flux inactive | KCC2 ouabain 0.013 | HEK counter2 inconclusive
CCNC(=S)N=Nc1c(O)[nH]c2ccc([N+](=O)[O-])cc12	KCC2 mod 5 (no result: Pf gametocyte) | KCC2 secondary inactive | KCC2 bumet counter 0.022 | KCC2 sec2 inactive | HEK293 Tl flux 0.013 | KCC2 ouabain inactive | HEK counter2 inconclusive
CC1CCCN(c2nc(NCc3ccco3)nc(N)c2[N+](=O)[O-])C1 (stereo not given)	none
COc1ccc2cc(C(N)=O)/c(=N/NC(=O)c3ccco3)oc2c1	none
Cc1ccc2nc(NC(=O)Cn3cc4c(n3)CCCCC4)sc2c1	KCC2 mod -2.9 (no result: Pf gametocyte) | KCC2 secondary inactive | KCC2 bumet counter inconclusive | KCC2 sec2 inactive | HEK293 Tl flux inconclusive | KCC2 ouabain inactive | HEK counter2 inactive
O=[N+]([O-])c1ccc(Nc2nc(N/N=C/c3cccc(F)c3)nc(N3CCCC3)n2)cc1	none
CSC1=NC(=O)/C(=C\c2cccc3ccccc23)S1	none
COc1ccccc1Nc1nnc(SCc2cc(=O)n3ccsc3n2)s1	none (no result: WT yeast gro inh)
Cc1ccc(NC(=S)NC(=O)c2ccc(Br)o2)c(C)c1	KCC2 mod 55 | KCC2 secondary 0.021 | KCC2 bumet counter 0.13 | KCC2 sec2 0.044 | HEK293 Tl flux 0.069 | KCC2 ouabain 0.11 | HEK counter2 0.018
Cc1scc(-c2n[nH]c(=S)n2C(C)c2ccccc2)c1C (stereo not given)	KCC2 mod 7.7 | KCC2 secondary inactive | KCC2 bumet counter 0.04 | KCC2 sec2 inactive | HEK293 Tl flux 0.011 | KCC2 ouabain inconclusive | HEK counter2 inconclusive
CCOCCCNC(=O)C(c1ccccc1)N(Cc1ccc2c(c1)OCO2)C(=O)c1ccccc1O (stereo not given)	none (no result: Pf gametocyte)
COc1cc(CN2CCN(C(c3ccccc3)c3ccccc3)CC2)cc(OC)c1OC	none (no result: bCat nuc transl, KCC2 mod, MT stabilizer, WT yeast gro inh)
O=C(COC(=O)c1cc([N+](=O)[O-])ccc1NCCO)c1ccccc1	KCC2 mod -3.2 | KCC2 secondary inactive | KCC2 bumet counter inconclusive | KCC2 sec2 0.023 | HEK293 Tl flux inactive | KCC2 ouabain inconclusive | HEK counter2 inactive
O=C(CCCn1ncn2c(cc3occc32)c1=O)N1CCc2ccccc2C1	KCC2 mod -2.81 (no result: Pf gametocyte) | KCC2 secondary inactive | KCC2 bumet counter inactive | KCC2 sec2 0.0236 | HEK293 Tl flux inactive | KCC2 ouabain inconclusive | HEK counter2 inactive
COCCn1c(N2CCN(c3ccc(OC)cc3)CC2)nc2c1c(=O)n(C)c(=O)n2C	none (no result: KCC2 mod, Pf gametocyte) | KCC2 secondary inactive | KCC2 bumet counter inactive | KCC2 sec2 inactive | HEK293 Tl flux inactive | KCC2 ouabain inactive | HEK counter2 inactive
Cc1ccc(S(=O)(=O)/N=C(/NC(=S)Nc2cccc(C)c2)c2ccccc2)cc1	KCC2 mod 20.2 | KCC2 secondary inactive | KCC2 bumet counter 0.0301 | KCC2 sec2 0.0421 | HEK293 Tl flux 0.0225 | KCC2 ouabain 0.0354 | HEK counter2 0.0243
N#Cc1c(NC(=O)c2ccccc2Cl)n(Cc2ccccc2)c2nc3ccccc3nc12	KCC2 mod -4.62 | KCC2 secondary inactive | KCC2 bumet counter inactive | KCC2 sec2 inactive | HEK293 Tl flux 0.00515 | KCC2 ouabain 0.0145 | HEK counter2 inactive
Cc1nn(C)c(C(=O)NNC(=S)Nc2ccc(Cl)cc2)c1[N+](=O)[O-]	none (no result: Pf gametocyte)
Cc1ccc(NC(=O)CC2NCCNC2=O)cc1Cl (stereo not given)	none
C=CCNC(=S)NC(=O)c1oc2ccccc2c1C	KCC2 mod 11 | KCC2 secondary inactive | KCC2 bumet counter 0.035 | KCC2 sec2 inactive | HEK293 Tl flux 0.021 | KCC2 ouabain 0.042 | HEK counter2 0.012
CC1CCCCN1S(=O)(=O)c1ccc(C(=O)Nc2nnc(-c3ccccc3Cl)o2)cc1 (stereo not given)	KCC2 mod 17 (no result: bCat nuc transl) | KCC2 secondary 0.014 | KCC2 bumet counter 0.053 | KCC2 sec2 inactive | HEK293 Tl flux inconclusive | KCC2 ouabain 0.042 | HEK counter2 inconclusive
CCCc1cc(-c2nc(N)ncc2-c2csc(C)n2)c(O)cc1OC	none
Cc1cc(C)n(CCNc2nc3nonc3nc2N2CCCCC2)n1	none (no result: KCC2 mod)
Cc1ccc(C(=O)NC(=S)NCc2ccco2)cc1	KCC2 mod 19 | KCC2 secondary 0.014 | KCC2 bumet counter 0.022 | KCC2 sec2 inactive | HEK293 Tl flux 0.027 | KCC2 ouabain 0.029 | HEK counter2 0.016
O=c1c2ccc(Cl)cc2[nH]c(=S)n1CCCN1CCOCC1	KCC2 mod 6.46 | KCC2 secondary inconclusive | KCC2 bumet counter 0.0363 | KCC2 sec2 inactive | HEK293 Tl flux 0.0146 | KCC2 ouabain 0.0344 | HEK counter2 0.0112
Cc1onc(-c2ccccc2Cl)c1C(=O)NCCN1Cc2ccccc2C1=O	none (no result: KCC2 mod, Pf gametocyte) | KCC2 secondary inactive | KCC2 bumet counter inactive | KCC2 sec2 inactive | HEK293 Tl flux inactive | KCC2 ouabain inactive | HEK counter2 inactive
COc1cc2c(cc1NC(=O)CSc1nc3ccc(C)cc3[nH]1)oc1ccccc12	none (no result: Pf gametocyte)
O=C(COC(=O)c1cccc(Br)c1)NCCC1=CCCCC1	none
Brc1cnc(N2CCCC2)nc1N1CCOCC1	none (no result: bCat nuc transl, Pf gametocyte)
O=C(Nc1nnc(-c2ccco2)o1)c1ccc(N2C(=O)CCC2=O)cc1	none
O=C(CCCSc1nc(-c2ccco2)cc(C(F)(F)F)n1)Nc1ccc2c(c1)OCO2	none (no result: Pf gametocyte)
CC(C)c1ccc(N(CC(=O)NC(C)(C)C)C(=O)CCC(=O)Nc2nccs2)cc1	none (no result: bCat nuc transl, KCC2 mod, MT stabilizer, WT yeast gro inh)
